Screening data deposited in PubChem BioAssay by Sanford-Burnham Center for Chemical Genomics.
Apaf-1 inh: human Apaf-1 inhibition; O14727; reconstituted apoptosome caspase-3 activity, DEVD-Rh110 fluorescence; inhibition, % at 20 µM; actives 0.71% (n = 330,000); active = inhibition of at least 40% at 20 µM;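 also: plate controls were DMSO wells for no effect and DEVD-CHO caspase inhibitor wells for full effect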
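Material: cell-free apoptosome with Apaf-1, procaspase-3 and caspase-9; Buffer or medium: Hepes pH 7.5 with detergent and BSA; Reagent: cytochrome c trigger plus (Z-DEVD)2-Rh110 caspase-3 substrate; Times: compound with Apaf-1, dATP, procaspase-3 30 min, then 50 min reaction, room temperature; Technique: Rh110 fluorescence intensity.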
UBC13 polyUb: inhibitors of human UBC13 polyubiquitin chain formation. P61088. TR-FRET. inhibition, % at 20 µM. actives 0.47% (n = 330,000); in the data active = inhibition above about 45%, passing the limit was not always enough
Target sequence (P61088 whole entry, looked up): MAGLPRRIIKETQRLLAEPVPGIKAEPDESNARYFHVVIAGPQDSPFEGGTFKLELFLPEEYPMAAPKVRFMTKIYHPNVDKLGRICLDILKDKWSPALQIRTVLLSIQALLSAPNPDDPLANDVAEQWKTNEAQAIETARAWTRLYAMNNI
SENP8 block-1: SENP8 (human) protease inhibition | Q96LD8 | recombinant SENP8, Nedd8 substrate fluorescence | inhibition, % at 20 µM | actives 0.64% (n = 360,000); in the data active = inhibition mostly above about 40%, no sharp cut-off; inactive = mostly below about 27%
SENP8 block-2: SENP8 protease inhibition. purified SENP8, Z-RLRGG-aminoluciferin cleavage, luminescence. inhibition, % at 10 µM. actives 1.2% (n = 330,000). AID 2540; in the data active = inhibition above about 50%
SENP6 block: SENP6 protease inhibition | actives 1.8% (n = 330,000) | AID 2599 | Q9GZR1 | inhibition, % at 10 µM | Recombinant SENP6 catalytic domain, aminoluciferin luminescence;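 active = inhibition above about 50% at the single tested dose, limit read from the data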;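 also: plate controls were DMSO wells with enzyme for no effect and DMSO wells lacking enzyme for full effect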
Target sequence (Q9GZR1 628-1112 limits assumed): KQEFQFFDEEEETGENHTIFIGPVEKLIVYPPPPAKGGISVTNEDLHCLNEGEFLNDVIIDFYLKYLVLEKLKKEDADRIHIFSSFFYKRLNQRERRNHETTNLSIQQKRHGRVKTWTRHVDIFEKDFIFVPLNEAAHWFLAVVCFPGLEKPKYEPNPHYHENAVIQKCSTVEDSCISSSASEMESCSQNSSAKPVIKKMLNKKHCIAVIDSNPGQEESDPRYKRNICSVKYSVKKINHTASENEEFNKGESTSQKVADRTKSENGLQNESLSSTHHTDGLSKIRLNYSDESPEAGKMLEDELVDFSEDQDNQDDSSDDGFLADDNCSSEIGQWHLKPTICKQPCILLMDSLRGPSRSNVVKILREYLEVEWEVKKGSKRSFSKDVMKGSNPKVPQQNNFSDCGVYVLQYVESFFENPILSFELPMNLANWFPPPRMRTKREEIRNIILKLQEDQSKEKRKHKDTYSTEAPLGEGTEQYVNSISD
SENP7 block: inhibitors of human SENP7 protease | AID 434973 | Q9BQF6 | actives 1.5% (n = 330,000) | recombinant SENP7, Z-RLRGG-aminoluciferin luminescence, 40 min | inhibition, % at 5 µM;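 active = inhibition above about 50% at the single test dose, limit read from the data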;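 also: plate controls were DMSO with enzyme for no effect and no enzyme buffer wells for full effect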
SENP8 inh conf: SENP8 (human) inhibition, single concentration confirmation; actives 15% (n = 1,400); shares compounds with SENP8 block-1; purified SENP8, Nedd8-AMC/pro-Nedd8 cleavage fluorescence, 30 min; inhibition, % at 25 µM; in the data active = inhibition mostly above about 39%, no sharp cut-off; inactive = mostly below about 34%
Starred values were filed as active, the others as inactive; x = no result given. An excerpt weighted towards active compounds, which were near 3% of everything screened.

SMILES | Apaf-1 inh | UBC13 polyUb | SENP8 block-1 | SENP8 block-2 | SENP6 block | SENP7 block | SENP8 inh conf
Cc1cccc2c1[nH]c1nc(N/N=C\c3ccco3)nnc12 | 3.0 | -14.5 | x | -3.5 | -5.6 | 3.4 | x
Cc1[nH]cnc1CN1CCc2c(c3ccccc3n2C)C1=O | 33.0 | -4.2 | 83.8* | 11.8 | 21.1 | 17.0 | 76.3*
O=S1(=O)NC2c3ccccc3CC2O1 (centres undefined) | 31.4 | -34.1 | 45.5* | -2.5 | 15.0 | 12.6 | 57.4*
Nn1cnnc1N/N=C/c1ccc(Cl)c([N+](=O)[O-])c1 | 3.2 | -44.5 | 65.6* | -6.9 | -7.8 | -3.6 | 63.8*
Nc1c(Br)cc(Br)c2c1[nH]c(=O)c1ccccc12 | x | x | 73.4* | x | x | x | 11.9
O=C1NC[C@H](CCCCN2CCN(Cc3ccccc3)C(=O)C2=O)N(Cc2ccccc2)C1=O | x | x | 5.0 | x | x | x | x
CC(=NOC(=O)c1ccc(Cl)cc1)c1nccs1 | x | x | 0.9 | x | x | x | x
Cc1cc(C)nc(N2N=C(C(C)(C)C)CC2=O)n1 | -10.9 | 6.9 | 63.4* | -0.3 | 8.4 | -2.9 | 75.5*
C/C(=C\C(=O)c1ccc(C)o1)Nc1ccc2c(c1)OCO2 | 5.8 | -11.5 | 47.1* | -12.7 | -8.9 | -2.2 | 37.5
COC(=O)c1cnc(NC(=O)C2(C)CCN2C(=O)C(C)C)s1 (centres undefined) | x | x | 8.2 | x | x | x | x
Cc1ccc(C(=O)NNC(=O)CCCN2C(=O)/C(=C/c3ccccc3Cl)SC2=S)cc1 | 16.8 | 24.8 | 22.1 | 2.5 | -0.1 | 6.3 | x
Cc1ccc(Cn2nc(-c3ccccc3)nc2-c2ccccc2)cc1 | 11.8 | -10.1 | 43.7* | 59.0* | 74.0* | 68.1* | 2.6
COc1ccc(OC)c(C(c2c(C)[nH][nH]c2=O)c2c(C)[nH][nH]c2=O)c1 | 7.7 | -1.7 | 32.8 | 7.9 | 7.3 | 1.1 | x
NC(=O)c1ccc(N=C2C(=O)Nc3ccc([N+](=O)[O-])cc32)cc1 | 55.8* | -55.0 | 85.5* | 6.9 | 32.6 | -2.8 | 100.0*
Cc1ccc(Cn2cc(/C=C/C(=O)O)c(-c3ccccc3)n2)cc1 | 15.9 | -8.7 | 43.0* | -5.6 | -34.2 | 3.5 | 8.8
NC1=NC[C@@H](Cc2ccc(O)cc2)N1CCc1cccc2ccccc12 | 7.7 | 42.6 | 9.7 | -4.3 | -4.8 | -0.6 | x
Cc1ccc(/C=C2\SC(=S)N(CCC(=O)NNC(=O)c3ccc(O)cc3)C2=O)cc1 | -63.0 | -21.3 | 22.8 | -8.1 | 3.0 | -3.8 | x
Cc1c(C(=O)NC(C)CCc2ccccc2)cccc1[N+](=O)[O-] (centres undefined) | 1.3 | -7.9 | 18.9 | 8.8 | -10.0 | -0.6 | x
CC1(C(=O)Nc2ccc3c(c2)OCCO3)CSCC(=O)N1CC(F)(F)F (centres undefined) | x | x | 11.2 | x | x | x | x
O=C1CN(c2ccc(Cl)cc2)C(=O)CN1NC(=S)Nc1ccc(Cl)cc1 | -2.2 | 3.0 | 42.7* | 2.2 | 13.1 | 5.9 | 11.6
[O-]/C(=C(\C(=S)NCc1ccco1)[n+]1ccccc1)c1ccccc1Br | 4.3 | -1.8 | 41.6* | 2.3 | 7.4 | 10.0 | 32.6
O=C(NCCc1ccccc1)C(=O)NCC(c1ccco1)N1CCOCC1 (centres undefined) | -7.1 | -10.3 | 42.8* | -10.7 | -18.1 | -9.8 | 4.9
COC(=O)c1sccc1NC(=O)c1ccc2c(c1)OCO2 | 0.2 | 13.9 | -59.7 | -23.8 | -5.1 | 6.0 | x
O=C(CCS(=O)(=O)c1ccccc1)Nc1ncc([N+](=O)[O-])s1 | -2.3 | 4.7 | 11.4 | -9.5 | 0.5 | -3.5 | x
O=S1(=O)CC(N2CCCC2)CN1Cc1cn(Cc2ccc(Cl)cc2)nn1 (centres undefined) | x | x | 7.0 | x | x | x | x
SMILES | Apaf-1 inh | UBC13 polyUb | SENP8 block-1 | SENP8 block-2 | SENP6 block | SENP7 block | SENP8 inh conf
COc1ccc(CCN2C(=O)COc3ccccc3C2C(=O)Nc2ccc3c(c2)OCCO3)cc1OC (centres undefined) | x | x | 8.5 | x | x | x | x
Cc1nc2ccccc2n1CC(O)COCC1CC=CCC1 (centres undefined) | 11.8 | 0.3 | 43.0* | -2.8 | -1.5 | -2.0 | -4.8
Cc1nc(N)sc1-c1csc(Nc2ccccn2)n1 | x | x | -44.8 | x | x | x | x
Cc1cc(Cl)ccc1NNC(N)=S | -7.3 | -8.1 | 60.7* | -7.7 | -13.2 | 14.1 | -8.2
C=CCN(c1ccccc1)S(=O)(=O)c1cccc(C(=O)Nc2nc3ccccc3[nH]2)c1 | 19.2 | -20.5 | -84.6 | -3.8 | -16.0 | -1.8 | x
CC(C)(C)Nc1nc(N2CCCC2)nc(N2CCCC2)n1 | 5.5 | 14.2 | 43.6* | -1.4 | -2.6 | 6.9 | 15.5
CC(C)CC(=O)NC(=S)Nc1ccccc1N1CCCC1 | 19.0 | -12.0 | 59.0* | 9.7 | 27.1 | 6.7 | 40.5
Cc1ccc(S(=O)(=O)N2[C@@H](Cc3ccccc3)CO[C@H]2CC(=O)c2ccc(F)cc2)cc1 | x | x | 15.2 | x | x | x | x
O=[N+]([O-])c1cc(Cl)ccc1N1CCCC1 | 10.8 | -14.8 | 13.7 | -0.6 | -0.9 | 4.7 | x
COc1cc(NC(=O)c2ccc([N+](=O)[O-])o2)ccc1NC(=O)c1ccco1 | 17.4 | -22.4 | 43.6* | 2.6 | 6.5 | 7.3 | 16.1
COCCNc1cc(C)nc2cc(-c3ccc(C)cc3)nn12 | 9.1 | 7.1 | -410.6 | -4.0 | -5.9 | -1.2 | x
Cc1noc(C)c1-c1ccc(C(=O)NCCC(F)(F)F)c2occc12 | x | x | 0.2 | x | x | x | x
COC(=O)C[C@@H]1CC[C@H](NC(=O)Nc2ccc(F)cc2)[C@@H](CO)O1 | x | x | 9.9 | x | x | x | x
COc1cccc(-c2cnc(C(O)c3ccc(C(C)(C)C)cc3)[nH]2)c1 (centres undefined) | x | x | -7.8 | x | x | x | x
CCOC(=O)C1C2C=CC3(CN(Cc4cccs4)C(=O)C13)O2 (centres undefined) | -5.2 | -0.2 | 45.0* | 1.6 | -1.4 | -4.8 | 6.3
CNc1ccc(/C=C/C(=O)c2cccc3ccccc23)cc1[N+](=O)[O-] | 13.9 | -35.8 | 47.0* | 7.6 | -12.1 | 2.6 | 12.5
CC(C)(C)NC(=O)C1C(c2ccc(C(F)(F)F)cc2)=Nc2ccccc2N1C(=O)c1cccc2ccccc12 (centres undefined) | x | x | -28.6 | x | x | x | x
CC(=O)NC(c1ccc(F)c(F)c1)c1nc(-c2cccc(C(C)C)c2)cs1 (centres undefined) | x | x | 3.3 | x | x | x | x
Cn1c(=O)cc(SCC(=O)NCc2ccc(F)cc2)c2ccccc21 | -5.0 | 14.2 | -13.1 | -4.3 | 5.0 | 48.2 | x
O=C(Cc1ccccc1)N/N=C/c1cccs1 | 0.2 | -1.7 | 10.6 | -0.1 | -2.6 | 4.2 | x
COC(=O)CCCC1=CC2=CC(=O)C(C)(OC(=O)c3cccs3)C(=O)C2=CN1CCc1ccccn1 (centres undefined) | 16.5 | -44.5 | 40.0* | -5.4 | 7.6 | -7.7 | 59.8*
O=C(Cn1nc2ccccc2n1)N/N=C/c1cc(Cl)cc([N+](=O)[O-])c1O | x | x | 33.1 | x | x | x | x
CN(c1ccc([N+](=O)[O-])cc1)c1cc2c(c3c1ccn3C)C1CCC2C1 (centres undefined) | x | x | 8.6 | x | x | x | x
C/C(=N/NC(=O)c1ccoc1C)c1ccc(NC(=O)C2CCCC2)cc1 | -0.9 | -3.8 | 12.8 | -10.2 | -7.4 | -4.5 | x
